Calls of active or inactive are those of the source. The calls are words filed in the database; no cut-off is given here.
Key:
HeLa [1] = experiment: Induction of apoptosis in human HeLa cells assessed as morphological and condensed or fragmented DNA at 10 uM after 72 hrs by Hoechst 33342 staining in presence of z-VAD-fmk; assay type: functional, cell-based
Outline: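 HeLa cells were treated with compound (10 μM) alone or with zVAD-fmk (50 μM) for 72 h. Controls were medium with 0.1% DMSO, with or without zVAD-fmk. Cells were stained with Hoechst 33342, washed three times with PBS, and imaged by phase contrast and fluorescence microscopy for cell and nuclear morphology.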

HeLa [2] = experiment: Cytotoxicity against human HeLa cells assessed as decrease in cell viability at 10 uM after 72 hrs by MTT assay; assay type: functional
Outline: (§1)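 HeLa cells were exposed to compound at 10 μM for 72 h. Vehicle was medium with 0.1% DMSO; paclitaxel (500 nM) was the positive control. MTT (5 mg/mL stock in PBS) was added for 2 h at 37 °C. Crystals were dissolved in 10% SDS/0.01 M HCl for 24 h at 37 °C, and OD was read at 595 nm. Viability at 0 h was set to 100. Three independent experiments.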

MDA-MB-435 = experiment: Cytotoxicity against human MDA-MB-435 cells assessed as decrease in cell viability after 72 hrs by MTT assay; assay type: functional, cell-based; conditions: MDA-MB-435, 72 h
Outline: (§2)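 For each cell line, 3000 cells per well were cultured overnight, then given fresh medium with compound. Each compound was tested at ≥7 concentrations in a 3-fold dilution series, with a final DMSO-stock dilution of at least 1000-fold. After 72 h, viability was read by MTT (OD 595 nm). Inhibition was calculated as 1 − [(T72 − C0)/(C72 − C0)] against the 0.1% DMSO control and fitted sigmoidally versus log concentration. Values are mean ± SD, n = 3.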

HeLa [3] = experiment: Cytotoxicity against human HeLa cells assessed as decrease in cell viability at 10 uM after 72 hrs by MTT assay relative to control; assay type: functional; outline: as §1
HCT-116 = experiment: Cytotoxicity against human HCT116 cells assessed as decrease in cell viability after 72 hrs by MTT assay; assay type: functional, cell-based; conditions: HCT-116, 72 h; outline: as §2
HeLa [4] = experiment: Cytotoxicity against human HeLa cells assessed as decrease in cell viability after 72 hrs by MTT assay; assay type: functional, cell-based; outline: as §2
HeLa [5] = experiment: Induction of apoptosis in human HeLa cells assessed as caspase-3 activation at 10 uM after 24 hrs; assay type: functional, cell-based
Outline: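 HeLa cells were treated for 24 h with compound (10 μM), against 0.1% DMSO vehicle; the positive control was UV for 3 min, harvested after 6 h. Lysates were made in Tris pH 7.5/Triton buffer with protease inhibitors. A sample of 50 μg protein was incubated with Ac-DEVD-AMC in HEPES pH 7.5 buffer for 1 h at 37 °C in the dark. Fluorescence was read at 355/460 nm and expressed as net reading per μg protein.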

[6] = Cytotoxicity against human HeLaC3 sensor cells assessed as decrease in YFP/CFP emission ratio within 72 hrs by FRET assay; assay type: functional, HeLa C3
Outline: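 HeLa-C3 cells stably express a CFP–DEVD linker–YFP FRET caspase-3 sensor. Cells were seeded at 7500 per well, and after 12−16 h a background-subtracted baseline was read (excitation 440 nm; emission 486 nm CFP, 535 nm YFP). Compound at 10 μM was added in fresh medium, with 0.1% DMSO vehicle and 500 nM paclitaxel as positive control. Plates were read repeatedly for up to 72 h. An active compound lowers the YFP/CFP ratio to 3 or below.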

MCF7 [7] = experiment: Cytotoxicity against human MCF7 cells assessed as decrease in cell viability after 72 hrs by MTT assay; assay type: functional, cell-based; conditions: MCF7, 72 h; outline: as §2
[8] = Cytotoxicity against human HCT15 cells assessed as decrease in cell viability after 72 hrs by MTT assay; assay type: functional, cell-based; conditions: HCT-15, 72 h; outline: as §2
MCF7 [9] = experiment: Cytotoxicity against human MCF7 cells overexpressing HER2 assessed as decrease in cell viability after 72 hrs by MTT assay; assay type: functional, cell-based; conditions: MCF7, 72 h; outline: as §2
HepG2 = experiment: Cytotoxicity against human HepG2 cells assessed as decrease in cell viability after 72 hrs by MTT assay; assay type: functional, cell-based; conditions: HepG2, 72 h; outline: as §2

SMILES | Activity (HeLa [1]) | viability at 10 µM (HeLa [2]) [%] | IC50 (MDA-MB-435) [µM] | fold change (FC) (HeLa [3]) | IC50 (HCT-116) [µM] | IC50 (HeLa [4]) [µM] | Activity (HeLa [5]) | Ratio [6] | IC50 (MCF7 [7]) [µM] | IC50 [8] [µM] | IC50 (MCF7 [9]) [µM] | IC50 (HepG2) [µM]
CC(C)=CCC/C(C)=C/C[C@@H]1C(C)(C)[C@@]2(CC=C(C)C)C(=O)c3c(oc4cc(O)c(O)cc4c3=O)[C@](CC=C(C)C)(C2=O)C1(C)C [OBLONGIFOLIN G] | inactive | 50 | 16.5 | >30 | 2.9 | 3.9 | Active | 3 | 2.6 | 4 | 2.9 | 7.7
COc1cc(O)c2c(=O)c3ccc(O)c(O)c3oc2c1CCC(C)(C)O [NIGROLINEAXANTHONE T] | inactive | 50 | 9 |  | 3.7 | 4.7 |  | 3 | 3 | 2.4 | 3.8 | 4.8
CC(C)=CCC/C(C)=C/C[C@H]1C(C)(C)[C@@]2(CC=C(C)C)C(=O)c3c(oc4cc(O)c(O)cc4c3=O)[C@](CC=C(C)C)(C2=O)C1(C)C [OBLONGIFOLIN F] | inactive | 50 | 16.5 | >30 | 2.9 | 4.2 | Active | 3 | 3 | 4.9 | 5.1 | 7.7
CC(C)=CCC/C(C)=C/C[C@@H]1C[C@]2(CC=C(C)C)C(=O)[C@@](CC=C(C)C)(C(=O)C(C(=O)c3cccc(O)c3)=C2O)[C@@]1(C)CCC=C(C)C [GARCICOWIN B] | inactive | 50 | 12.6 |  | 6 | 10.8 |  | 3 | 10.8 | 9.6 | 19.1 | 6.2
CC1(C)C=Cc2cc3c(=O)c4c(O)cc(O)cc4oc3c(O)c2O1 | inactive | 50 | 3.9 |  | 4.7 | 4.9 |  | 3 | 11.7 | 5.1 | 34.4 | 10.1

— ChEMBL document CHEMBL3286328, “Characterization of proapoptotic compounds from the bark of Garcinia oblongifolia” (J Nat Prod, 2014)
